The term IC50 denotes the concentration needed to halve the response being measured. Low values mean greater potency in that assay, high ones weaker potency in that assay.

Each structure is given as a SMILES string. Calls of active or inactive are those of the source. The rule behind the calls is not given here.

The test system of one test is MG-63. The test is described as follows: Cytotoxicity against human MG63 cells up to 72 uM after 24 to 48 hrs by MTT assay. The class given is functional, cell-based. Summed up:
(§1)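 Cells seeded at 10^4 cells cm−2 and left 24 h to adhere. Exposed 24 or 48 h to fresh medium containing compound from DMSO (1 μL per 100 μL) at final 3 and 30 μg mL−1. MTT added at 0.5 mg mL−1, formazan dissolved in DMSO, absorbance read at 550 nm. Triplicate.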
(Formazan colour is commonly taken as a measure of viable cells.)

The subject of the next test is HepG2. The test is described as follows: Cytotoxicity against human HepG2 cells up to 72 uM after 24 to 48 hrs by MTT assay. Format: functional, cell-based. Summed up: as §1
The next test deals with HT-29. The test is described as follows: Cytotoxicity against human HT-29 cells up to 72 uM after 24 to 48 hrs by MTT assay. The class given is functional, cell-based. Summed up:
as §1

The next test relates to SH-SY5Y. Briefly: Cytotoxicity against human SH-SY5Y cells up to 72 uM after 24 to 48 hrs by MTT assay. Format: functional, cell-based. Summed up:
as §1

A further test relates to RKO. Briefly: Cytotoxicity against human RKO cells up to 72 uM after 24 to 48 hrs by MTT assay. Format: functional, cell-based. Summed up: as §1
Another test relates to T47D. The test is described as follows: Cytotoxicity against human T47D cells up to 72 uM after 24 to 48 hrs by MTT assay. The class given is functional, cell-based. In a few lines: as §1
For another test, the system named is Caco-2. Briefly: Cytotoxicity against human Caco2 cells up to 72 uM after 24 to 48 hrs by MTT assay. Format: functional, cell-based. Summed up: as §1
The test system of test [1] is Plasmodium falciparum. Briefly: Antimalarial activity against Plasmodium falciparum 3D7 infected in human erythrocytes after 48 hrs by SYBR Green-1 dye based assay. The class given is functional, organism-based. The note with it: 3D7, 48 h. In a few lines:
(§2)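 Asexual parasites kept on human erythrocytes in RPMI 1640 with 25 mM HEPES, […] hypoxanthine and 10% AlbuMAX II, pH 7.2. Cultures held at 37 °C under 5% O2 and 3−5% CO2 in N2, and sorbitol-synchronized. SYBR Green I fluorescence read at ex 485/em 535 nm. Percent survival vs untreated; IC50 by nonlinear regression.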

Test [2] deals with Plasmodium falciparum. The test is described as follows: Antimalarial activity against Plasmodium falciparum Dd2 infected in human erythrocytes after 48 hrs by SYBR Green-1 dye based assay. Format: functional, organism-based. The note with it: Dd2, 48 h. In a few lines: as §2

As to `CCCCCCCCCCCCCCCc1c(O)c(OC)cc(OC)c1Cl`, the outcome in the test on MG-63, in the test with HepG2, in the test on HT-29, with SH-SY5Y, in the test on RKO and with T47D was inactive. The result with Caco-2 was inactive. The IC50 in the test with Plasmodium falciparum [1] was determined as 1500 nM; in the test with Plasmodium falciparum [2], 2300 nM.
Consider `CCCCCCCCCCCCCCCc1cc(OC)cc(OC)c1O`, for which the IC50 in the test with Plasmodium falciparum [1] worked out at 2100 nM; in the test with Plasmodium falciparum [2], 2300 nM.

Source of the values: ChEMBL document CHEMBL4330162, “Structure of Hierridin C, Synthesis of Hierridins B and C, and Evidence for Prevalent Alkylresorcinol Biosynthesis in Picocyanobacteria” (J Nat Prod, 2019).
